# Test results published in paper PMC4784479 (Arthritis & rheumatology (Hoboken, N.J.), 2015).
# *1 amine or outer side, *2 acyl side, *3 side chain or, on linkers, in order; H or OH if unused. Where a SMILES comes first, the peptide text is derived from it. Bridges are numbered along the chain shown (N, C = ends). Where no end group is shown, it is not given here. [ ]: non-standard residue; d: D form. X1 = O=C(O)C[C@@H](C(=O)[*:2])N(CCCCN[*:3])[*:1]; X2 = C[C@@H](C(=O)[*:2])N(CCCCN[*:3])[*:1]; CO = O=C([*:1])[*:2]
# Assays:
# [1] = target: T1, SE-activated NO signaling (Mus musculus, UniProt P14211); assay: SE ligand-activated NO signaling assay; type: cell-based; conditions: Linear DKCLA 170 μM, SE ligand 65–79*0401 57 μM, Fig. 1F
# T1 sequence (P14211 18-416): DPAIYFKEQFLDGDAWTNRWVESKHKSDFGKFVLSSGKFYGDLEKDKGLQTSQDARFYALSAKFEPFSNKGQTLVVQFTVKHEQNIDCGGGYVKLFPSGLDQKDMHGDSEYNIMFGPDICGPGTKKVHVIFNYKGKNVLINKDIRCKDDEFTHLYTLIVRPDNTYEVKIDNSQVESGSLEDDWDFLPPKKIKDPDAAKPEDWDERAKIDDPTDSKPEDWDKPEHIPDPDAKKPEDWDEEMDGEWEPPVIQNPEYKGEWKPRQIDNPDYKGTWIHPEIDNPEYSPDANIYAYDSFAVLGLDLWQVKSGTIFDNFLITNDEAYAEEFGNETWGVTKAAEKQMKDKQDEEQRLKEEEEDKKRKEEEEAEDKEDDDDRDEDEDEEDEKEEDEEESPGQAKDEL
# recombinant mouse CRT = target: T2, recombinant mouse CRT (Mus musculus, UniProt P14211); assay: SPR direct interaction with CRT; type: binding; conditions: immobilized recombinant CRT, Fig. 1A
# T2 sequence (P14211 18-416): T1 sequence (P14211 18-416)
# Summary of the method: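 Direct binding was measured by SPR on a CM5 chip preconditioned with NaOH, HCl and SDS pulses and activated with EDC/NHS. Recombinant mouse CRT was amine-coupled at 100 μg/ml (about 5500 RU), then ethanolamine-blocked. Analytes were injected at various concentrations at 25°C and 10 μl/min in HEPES pH 7.4 buffer with KCl, CaCl2, ZnCl2 and P-20. Signal was read in real time as resonance units.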
# primary mouse BMCs = assay: In vitro OC differentiation, primary mouse BMCs; type: cell-based; conditions: SE ligand 65–79*0401 29 μM, Fig. 1J
# Summary of the method: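 Primary bone marrow cells from mouse femurs and tibias were plated at 2 × 10^5/well in MEM with 10% FBS and penicillin/streptomycin. They received 10 ng/ml M-CSF alone for 2 d, then 4 d more with 10 ng/ml M-CSF plus 20 ng/ml RANKL, with or without SE ligand 65–79*0401 (29 μM). Cultures were fixed and TRAP-stained. TRAP-positive cells with more than three nuclei were counted. Results are mean ± SEM; Student's t-test.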
# DBA/1 mice with CIA = assay: Collagen-induced arthritis; type: in vivo, mouse; conditions: disease amelioration at ng/kg-range doses; comparison with ref 24–26
Compound,Inhibition of SE ligand-activated NO signaling [1],Interaction with CRT (SPR) (recombinant mouse CRT),Incremental SE-activated OC differentiation (primary mouse BMCs),In vivo potency in CIA relative to emerging drugs (mg/kg-range doses) (DBA/1 mice with CIA)
Ac-DKCLA (N-terminus assumed) [DKCLA],specifically blocked SE ligand-activated NO signaling,interacted with CRT,,
CC(C)C[C@@H]1NC(=O)[C@H](CS)NC(=O)[C@H](CCCCN)NC(=O)[C@H](CC(=O)O)N(C(=O)[C@@H](N)Cc2c[nH]c3ccccc23)CCCCNC(=O)NCCCCN([C@@H](C)C(N)=O)C1=O [HS(4–4)c Trp] (H-W[X1]KCL[X2]-NH2; linker 2-6 via CO; N-terminus and C-terminus assumed),,,significantly inhibited,"1,000,000 fold"
